From PubChem
Only some compounds are listed: those with a hit (about 3.7% of all), similar ones and a draw of the others.
Granule exo inh – LAMP-1 surface exposure blockers, TALL-104 cells – cell-based, flow cytometry, MLPCN library, primary screen | TALL-104 LAMP-1 surface exposure; cells stimulated with thapsigargin and PMA | inhibition, % at 10 µM | actives 0.66% (n = 360,000);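 active = inhibition above about 55%, limit read from the data; inconclusive = no clear call, values can overlap the other calls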
EBI2 block – EBI2 receptor antagonists, beta-arrestin recruitment, primary screen, cell-based, luminescence, 7a,25-OHC stimulation, uHTS. G-protein coupled receptor 183 (Homo sapiens), P32249. inhibition, % at 5 µM. actives 0.81% (n = 360,000). 7a,25-OHC stimulated; in the data active = inhibition above about 38%;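 also: enzyme fragment complementation signal reports receptor beta-arrestin coupling in cells; 0% = agonist plus DMSO wells and 100% = wells without agonist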
Target sequence (P32249 whole entry, looked up, the tested form may be a part): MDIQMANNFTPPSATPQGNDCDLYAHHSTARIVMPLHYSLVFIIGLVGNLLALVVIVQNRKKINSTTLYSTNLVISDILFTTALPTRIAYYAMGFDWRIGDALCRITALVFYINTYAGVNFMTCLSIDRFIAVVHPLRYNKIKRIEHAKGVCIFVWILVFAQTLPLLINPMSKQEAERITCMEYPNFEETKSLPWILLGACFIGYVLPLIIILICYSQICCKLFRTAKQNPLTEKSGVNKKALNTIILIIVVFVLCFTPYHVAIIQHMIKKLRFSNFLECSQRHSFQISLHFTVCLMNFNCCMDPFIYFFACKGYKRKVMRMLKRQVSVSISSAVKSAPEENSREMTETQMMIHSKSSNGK
Myeloid diff MLP – induction of myeloid progenitor differentiation, primary screen, cell-based, flow cytometry, MLPCN library; actives 1% (n = 360,000); ER-HoxA9 myeloid progenitors, lysozyme-GFP differentiation; calls only at 10 µM;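 active = normalized GFP-positive differentiation at or above the plate's own cutoff, the solvent-only control mean plus 3 SD; inconclusive = no clear call, values can overlap the other calls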;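 also: cells exposed to compound for four days before flow analysis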
MC4R ag barr – MC4R agonists recruiting beta-arrestin, primary screen, cell-based, luminescence, agonist arm of biased-ligand search. U2OS MC4R beta-arrestin complementation; percent of melanotan II response, DMSO zero. activation, % at 8.9 µM. actives 0.98% (n = 360,000);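 active = activation above a per-plate cutoff, the mean activation of sample wells on that plate plus 3 SD, cut at about 8% in these data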
MC4R antag cAMP – MC4R antagonists of cAMP signaling, primary screen, cell-based, TR-FRET, antagonist arm of biased-ligand search | Melanocortin receptor 4 (Homo sapiens), P32245 | MC4R-expressing cells, MTII-stimulated cAMP, LANCE TR-FRET | inhibition, % at 6.5 µM | actives 0.48% (n = 360,000);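 active = inhibition above its plate's cutoff, the mean of tested wells on that plate plus 3 SD, cut at about 29% in these data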;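 also: 0% = Melanotan II alone and 100% = Melanotan II plus saturating MCL0020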
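Assay system: human MC4R-expressing U2OS cells; reagent: Melanotan II stimulation of cells; dosing: 6.5 µM single dose; timing: compound 30 min, challenge 1 h, detection 1 h; signal: TR-FRET cAMP assay; replicates: one well per compound, no replicates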
Exocytosis CP01 – inhibitors of lytic granule exocytosis, confirmation, TALL-104 cells, flow cytometry, Cherry Pick01; shares compounds with Granule exo inh; LAMP-1 externalization; stimulated with PMA plus thapsigargin; inhibition, % at 10 µM; actives 11% (n = 1,500); in the data active = inhibition above about 60%;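 also: 0% = stimulated vehicle wells and 100% = unstimulated wells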
* = called active by the depositor; i = inactive; ? = inconclusive; nt = no result shown.

SMILES	Granule exo inh	EBI2 block	Myeloid diff MLP	MC4R ag barr	MC4R antag cAMP	Exocytosis CP01
O=C(OCC(=O)N1CCCC1=O)C1CCN(S(=O)(=O)c2c(Cl)cccc2Cl)CC1	1	8	?	-2	5	nt
COC(=O)C1=C(C)N(CCCC(=O)O)C(=O)NC1c1ccc2c(c1)OCO2 (stereo not given)	79*	7	i	-1	2	-3
CC(C)Cc1ccc(/C=C/C(=O)N2CCCCC2)cc1	1	5	i	-3	3	nt
O=C(CCN1CCc2ccccc2CC1)c1ccc2c(c1)OCCO2	101*	13	i	0	20	78*
CCCCc1c(-c2ccc(OC)cc2)ncn1CCc1ccccc1OC	82*	10	i	nt	nt	27
O=C(Cn1c(=O)oc2ccc(Cl)cc21)Nc1ccon1	-1	-7	i	0	-3	nt
CCOC(=O)C1(CCOc2ccccc2)CCN(Cc2ccc(O)c(OC)c2)CC1	70*	-3	i	0	-3	-10
CN(CCC#N)C(=O)COC(=O)c1cc(Cl)cc(Cl)c1N	-3	6	i	-1	-5	nt
O=C(NCC1CCCCC1)c1cccc(-c2ccc(O)cc2)c1	59*	0	?	4	23	-4
CN[C@H](C)C(=O)NC[C@H]1O[C@@H](n2cc(C)c(=O)[nH]c2=O)C[C@@H]1O	3	-6	i	1	1	nt
CN(C)CC(O)COC(c1ccc(Cl)cc1)c1ccc(Cl)cc1 (stereo not given)	66*	-7	i	-1	-8	-3
Cc1cc(O)c(-c2cc(O)c(C)cc2O)cc1O	102*	27	i	-5	4	23
Cc1ccc(-c2nnc(N3CCCCCC3)c3ccccc23)cc1	66*	3	?	1	13	-12
CCN(Cc1ccc(OC)c(COC)c1)CC1CCCN(CCc2cccc(F)c2)C1 (stereo not given)	68*	12	i	1	14	-12
O=c1[nH][nH]cc1C=Nc1ccc(Cl)cc1Cl	-1	-13	i	0	-6	nt
CCOc1ccc(-c2cc(C(=O)Nc3ccc(F)cc3)[nH]n2)c(C)c1	-1	3	i	6	5	nt
Cc1ccc2nc(C)c(CN3CCN(c4ccc([N+](=O)[O-])cc4Cl)CC3)n2c1	72*	47*	?	0	-14	-12
CC(C)(C)[C@@H]1CCC(=O)N(CC[C@H](Sc2ccc(Br)cc2)c2ccccc2)CC1	65*	28	i	0	6	-5
Cc1nc(N2CCN(c3ccccn3)CC2)c2c(C)c(C(=O)N3CCN(c4ccccc4F)CC3)sc2n1	56*	-1	i	-2	-3	-11
COc1ccccc1C1CCN(Cc2ccc(Cl)cc2Cl)CC1	-13	15	i	-1	7	nt
COc1ccccc1/C=C/c1onc(C)c1S(=O)(=O)N1CCC(C(=O)NC2CCCCCC2)CC1	70*	7	i	-2	19	-4
CCOC(=O)C(C#N)=CN1CCNc2ccccc21	-6	-3	i	0	-3	nt
CC(C)N(C)c1ncnc2c1ncn2[C@H]1CN(Cc2ccncc2)C[C@@H](CO)O1	-10	10	i	2	2	nt
COc1ccc(-c2nc3ccc(Cl)cn3c2Cc2cccc(F)c2)cc1OC	-4	11	i	nt	nt	nt
CCNC1=C(Cl)C(=O)c2ccccc2C1=O	-2	0	i	3	-21	nt
SMILES	Granule exo inh	EBI2 block	Myeloid diff MLP	MC4R ag barr	MC4R antag cAMP	Exocytosis CP01
CC(=O)OCCCN(C)CC/C=C1/c2ccccc2CSc2ccccc21	62*	-5	i	-2	2	-15
O=C(CC(Sc1ccc(Br)cc1)C(=O)O)c1ccc(F)cc1 (stereo not given)	69*	17	i	-1	-2	-13
CCCCn1c(SCC(=O)NCc2ccco2)nc2ccccc2c1=O	9	12	i	-4	8	nt
COc1ccc(NC(=O)CSc2nc(N)cc(N)n2)cc1S(=O)(=O)N1CCCCC1	0	-1	i	0	12	nt
COC1C(CO)OC(n2c3c(Cl)cccc3c3c4c(c5c6cccc(Cl)c6[nH]c5c32)C(=O)NC4=O)C(O)C1O (stereo not given)	-7	7	?	0	4	nt
O=C(CN1CCC(C(=O)c2ccc3c(c2)OCCO3)CC1)Nc1ccccc1C(F)(F)F	88*	1	i	-1	0	-3
COc1ccc(C(=O)C2CCCN(Cc3cc(Cl)ccc3O)C2)c(OC)c1 (stereo not given)	1	21	i	2	18	nt
COc1ccc(CCN2C(=O)c3ccccc3NC2c2cc(Cl)c(O)c(OC)c2)cc1 (stereo not given)	77*	5	?	-1	-4	-3
COc1ccccc1C(=O)NC(=O)COC(=O)Cc1n[nH]c(=O)c2ccccc12	2	-1	i	0	8	nt
NC(=O)c1ccc(SCC(=O)OCC(=O)NC2CCCCCCC2)c([N+](=O)[O-])c1	10	5	i	-1	15	nt
COC(=O)[C@H](Cc1c[nH]c2ccccc12)NC(=O)CCCc1c[nH]c2ccccc12	74*	-3	i	0	28	-12
O=C(CSc1ccc(Br)cc1)N1CCOCC1	2	12	i	-1	4	nt
CCc1nnc(NC(=O)CCC(=O)N2CCN(Cc3ccc(OC)c(F)c3)CC2)s1	-1	-5	i	0	5	nt
CCCn1c(Cc2ccccc2)nnc1SC(C)C(=O)NC1CC1 (stereo not given)	6	-3	i	-2	7	nt
COc1ccc(N(C)S(=O)(=O)c2cccc(C(=O)Nc3ccc4c(c3)OCCO4)c2)cc1	90*	5	i	0	4	-3
Nc1nc(N(Cc2ccccc2)Cc2ccccc2)nc(C(F)(F)F)n1	-3	16	i	2	6	nt
COc1ccc(CNC(=O)C2CCN(C(=O)c3csc(Nc4ccc(C)cc4)n3)CC2)cc1	58*	23	i	2	4	-3
CN(C)CCNC(=O)c1cccc2nc3c(ccc4ccccc43)nc12	62*	-3	nt	-1	-23	43
O=C(Cn1ncc(Cl)c(Cl)c1=O)NC1CCS(=O)(=O)C1 (stereo not given)	-1	8	i	0	7	nt
COC(=O)c1csc(-c2ccc(CO)o2)n1	-12	4	i	nt	nt	nt
Cc1ccc(N2CCN(C(=O)c3nn(C)c4c3CS(=O)(=O)c3ccccc3-4)CC2)c(C)c1	0	7	i	-2	0	nt
